Results: ChEMBL document CHEMBL4251543, “Identification of potent tricyclic prodrug S1P1 receptor modulators” (Medchemcomm, 2017)

Legend:
[1] = Half life in rat; format: ADME, organism-based; details: in vivo
[2] = tested on: Rattus norvegicus; assay: Immunosuppressive activity in po dosed Lewis rat assessed as reduction in blood lymphocytes after 24 hrs; format: functional
Method in brief: (§1)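 Oral dosing in Lewis rats, with PEG300 as vehicle, given as solution or suspension adjusted for free test article if salt forms are used. Blood sampled at several time points. Lymphocytes counted on a hematology analyzer. Result is the reduction in circulating lymphocyte percentage versus the vehicle group at each time, averaged per group (n = 2).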

[3] = Prodrug conversion in Lewis rat blood assessed as parent compound levels at 2 mg/kg, po after 48 hrs; format: ADME, organism-based; details: in vivo, read-out: Drug metabolism
[4] = Half life in Lewis rat at 2 mg/kg, po after 72 hrs; format: ADME, organism-based; details: in vivo
[5] = tested on: Rattus norvegicus; assay: Immunosuppressive activity in Lewis rat assessed as reduction in blood lymphocytes count at 2 mg/kg, po after 24 hrs relative to control; format: functional; parameters: scale not given: the % may be the effect or the level left; method in brief: as §1
[6] = species on record: Mus musculus; assay: Pulmonary toxicity in mouse assessed as increase in BAL protein levels at 20 times ED50 relative to control; format: organism-based; details: in vivo
[7] = Prodrug conversion in Lewis rat blood assessed as parent compound levels at 2 mg/kg, po after 4 hrs; format: ADME, organism-based; details: in vivo, read-out: Drug metabolism
[8] = tested on: Rattus norvegicus; assay: Immunosuppressive activity in Lewis rat assessed as reduction in blood lymphocytes count at 2 mg/kg, po after 4 hrs relative to control; format: functional; parameters: scale not given: the % may be the effect or the level left; method in brief: as §1
[9] = Prodrug conversion in Lewis rat blood assessed as parent compound levels at 2 mg/kg, po after 24 hrs; format: ADME, organism-based; details: in vivo, read-out: Drug metabolism
[10] = Prodrug conversion in Lewis rat blood assessed as formation phosphate metabolite at 2 mg/kg, po after 24 hrs; format: ADME, organism-based; details: in vivo
[11] = Prodrug conversion in Lewis rat blood assessed as formation phosphate metabolite at 2 mg/kg, po after 4 hrs; format: ADME, organism-based; details: in vivo
[12] = tested on: Rattus norvegicus; assay: Immunosuppressive activity in Lewis rat assessed as reduction in blood lymphocytes count at 2 mg/kg, po after 48 hrs relative to control; format: functional; parameters: scale not given: the % may be the effect or the level left; method in brief: as §1
[13] = Prodrug conversion in Lewis rat blood assessed as formation phosphate metabolite at 2 mg/kg, po after 48 hrs; format: ADME, organism-based; details: in vivo

CCCCCC[C@@H]1CCc2cc([C@H]3CC[C@](N)(CO)C3)ccc2C1 [BMS-986104]
half-life [1]: 162 h

CCCCOCCOc1nc2c(s1)-c1ccc([C@H]3CC[C@](N)(CO)C3)cc1CC2
ED50 [2]: 0.25 mg/kg
concentration [3]: 27 nM
half-life [4]: 20 h
Activity [5]: 87%
fold change (FC) [6]: 5
concentration [7]: 200 nM
Activity [8]: 79%
concentration [9]: 140 nM
Drug metabolism [10]: 58 nM
Drug metabolism [11]: 120 nM
Activity [12]: 82%
Drug metabolism [13]: 18 nM
